Measured values as given in ChEMBL document CHEMBL1155468, “Syntheses and evaluation of anticonvulsant profile and teratogenicity of novel amide derivatives of branched aliphatic carboxylic acids with 4-aminobenzensulfonamide” (J Med Chem, 2010).
Activity calls are given as the source filed them. No cut-off for these calls is given here.

Legend:
[1] = tested on: Mus musculus; assay: Anticonvulsant activity in CF1 albino mouse assessed as inhibition of subcutaneous pentylenetetrazole-induced seizures at 300 mg/kg, ip after 0.5 hrs; type: functional, organism-based; set-up: dose 300 mg/kg
How it was run: (§1)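 Adult male CF no. 1 albino mice (18-25 g) dosed ip with compound suspended in 0.5% methylcellulose (0.01 mL/g). Convulsant: pentylenetetrazol dissolved in 0.9% saline as a 0.85% solution for mice, given subcutaneously.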

[2] = tested on: Mus musculus; assay: Neurotoxicity in CF1 albino mouse assessed as motor impairment at 30 mg/kg, ip after 0.5 hrs; type: toxicity, organism-based; set-up: dose 30 mg/kg, route intraperitoneal; details: in vivo
[3] = tested on: Mus musculus; assay: Teratogenic effect in SWV mouse assessed as resorptions at 511 mg/kg, ip administered on morning of day 8 of gestation; type: toxicity, organism-based; set-up: dose 511 mg/kg, route intraperitoneal; details: in vivo
How it was run: (§2)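 SWV inbred mice: two-month-old nulligravid females mated overnight with males and checked for vaginal plugs next morning; gestation onset taken as 10 p.m. the previous night. On gestation day 8.5 each dam got one ip injection, 0.55–2.7 mmol/kg, in 25% aqueous Cremophor EL (vehicle controls dosed alike), 10 μL/g body weight. Litters and implants tallied; resorptions and live fetuses reported as counts with percentages.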

[4] = tested on: Mus musculus; assay: Anticonvulsant activity in CF1 albino mouse assessed as inhibition of maximal electroshock-induced seizures at 100 mg/kg, ip after 0.5 hrs; type: functional, organism-based; set-up: dose 100 mg/kg
How it was run: (§3)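 Test compounds suspended in 0.5% methylcellulose and given ip to adult male CF no. 1 albino mice (18-25 g) at 0.01 mL/g body weight before maximal electroshock challenge.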

[5] = tested on: Mus musculus; assay: Neurotoxicity in CF1 albino mouse assessed as motor impairment at 100 mg/kg, ip after 4 hrs; type: toxicity, organism-based; set-up: dose 100 mg/kg, route intraperitoneal; details: in vivo
[6] = tested on: Mus musculus; assay: Teratogenic effect in SWV mouse assessed as live fetuses at 310 mg/kg, ip administered on morning of day 8 of gestation; type: toxicity, organism-based; set-up: dose 310 mg/kg, route intraperitoneal; details: in vivo
How it was run: (§4)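 Two-month-old nulligravid SWV females were mated overnight and checked for vaginal plugs the next morning; gestation onset was set at 10 p.m. the previous night. On gestation day 8.5, each dam received a single ip injection (0.55-2.7 mmol/kg range) or vehicle (25% aqueous Cremophor EL) at 10 μL/g body weight. Litters were scored for implants, resorptions, live and dead fetuses, and fetuses with neural tube defects.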

[7] = tested on: Mus musculus; assay: Anticonvulsant activity in CF1 albino mouse assessed as inhibition of maximal electroshock-induced seizures at 300 mg/kg, ip after 4 hrs; type: functional, organism-based; set-up: dose 300 mg/kg; how it was run: as §3
[8] = tested on: Mus musculus; assay: Neurotoxicity in CF1 albino mouse assessed as motor impairment at 30 mg/kg, ip after 4 hrs; type: toxicity, organism-based; set-up: dose 30 mg/kg, route intraperitoneal; details: in vivo
[9] = tested on: Mus musculus; assay: Teratogenic effect in SWV mouse assessed as resorptions at 310 mg/kg, ip administered on morning of day 8 of gestation; type: toxicity, organism-based; set-up: dose 310 mg/kg, route intraperitoneal; details: in vivo; how it was run: as §2
[10] = tested on: Mus musculus; assay: Teratogenic effect in SWV mouse assessed as fetuses with neural tube deffects at 310 mg/kg, ip administered on morning of day 8 of gestation; type: toxicity, organism-based; set-up: dose 310 mg/kg, route intraperitoneal; details: in vivo; how it was run: as §4
[11] = tested on: Mus musculus; assay: Anticonvulsant activity in CF1 albino mouse assessed as inhibition of subcutaneous pentylenetetrazole-induced seizures at 300 mg/kg, ip after 4 hrs; type: functional, organism-based; set-up: dose 300 mg/kg; how it was run: as §1
[12] = tested on: Mus musculus; assay: Anticonvulsant activity in CF1 albino mouse assessed as inhibition of subcutaneous pentylenetetrazole-induced seizures at 30 mg/kg, ip after 4 hrs; type: functional, organism-based; set-up: dose 30 mg/kg; how it was run: as §1
[13] = tested on: Mus musculus; assay: Neurotoxicity in CF1 albino mouse assessed as motor impairment at 300 mg/kg, ip after 4 hrs; type: toxicity, organism-based; set-up: dose 300 mg/kg, route intraperitoneal; details: in vivo
[14] = tested on: Mus musculus; assay: Anticonvulsant activity in CF1 albino mouse assessed as inhibition of subcutaneous pentylenetetrazole-induced seizures at 100 mg/kg, ip after 0.5 hrs; type: functional, organism-based; set-up: dose 100 mg/kg; how it was run: as §1
[15] = tested on: Rattus norvegicus; assay: Anticonvulsant activity in po dosed rat assessed as inhibition of maximal electroshock-induced seizures
[16] = tested on: Mus musculus; assay: Anticonvulsant activity in CF1 albino mouse assessed as inhibition of maximal electroshock-induced seizures at 30 mg/kg, ip after 0.5 hrs; type: functional, organism-based; set-up: dose 30 mg/kg; how it was run: as §3
[17] = tested on: Rattus norvegicus; assay: Anticonvulsant activity in Sprague-Dawley rat assessed as inhibition of maximal electroshock-induced seizures at 30 mg/kg, po after 2 hrs
[18] = tested on: Mus musculus; assay: Teratogenic effect in SWV mouse assessed as fetuses with neural tube deffects at 511 mg/kg, ip administered on morning of day 8 of gestation; type: toxicity, organism-based; set-up: dose 511 mg/kg, route intraperitoneal; details: in vivo; how it was run: as §4
[19] = tested on: Mus musculus; assay: Anticonvulsant activity in CF1 albino mouse assessed as inhibition of maximal electroshock-induced seizures at 30 mg/kg, ip after 4 hrs; type: functional, organism-based; set-up: dose 30 mg/kg; how it was run: as §3
[20] = tested on: Rattus norvegicus; assay: Neurotoxicity in Sprague-Dawley rat assessed as motor impairment at 30 mg/kg, po after 0.25 to 4 hrs; details: in vivo
[21] = tested on: Mus musculus; assay: Neurotoxicity in CF1 albino mouse assessed as motor impairment at 100 mg/kg, ip after 0.5 hrs; type: toxicity, organism-based; set-up: dose 100 mg/kg, route intraperitoneal; details: in vivo
[22] = tested on: Mus musculus; assay: Anticonvulsant activity in CF1 albino mouse assessed as inhibition of subcutaneous pentylenetetrazole-induced seizures at 30 mg/kg, ip after 0.5 hrs; type: functional, organism-based; set-up: dose 30 mg/kg; how it was run: as §1
[23] = tested on: Mus musculus; assay: Anticonvulsant activity in CF1 albino mouse assessed as inhibition of subcutaneous pentylenetetrazole-induced seizures at 100 mg/kg, ip after 4 hrs; type: functional, organism-based; set-up: dose 100 mg/kg; how it was run: as §1
[24] = tested on: Mus musculus; assay: Neurotoxicity in CF1 albino mouse assessed as motor impairment at 300 mg/kg, ip after 0.5 hrs; type: toxicity, organism-based; set-up: dose 300 mg/kg, route intraperitoneal; details: in vivo
[25] = tested on: Rattus norvegicus; assay: Anticonvulsant activity in Sprague-Dawley rat assessed as inhibition of maximal electroshock-induced seizures at 30 mg/kg, po after 4 hrs
[26] = species: Rattus norvegicus; assay: Protective index, ratio of TD50 for rat to ED50 for maximal electroshock-induced rat seizure model
[27] = tested on: Mus musculus; assay: Teratogenic effect in SWV mouse assessed as live fetuses at 511 mg/kg, ip administered on morning of day 8 of gestation; type: toxicity, organism-based; set-up: dose 511 mg/kg, route intraperitoneal; details: in vivo; how it was run: as §2
[28] = tested on: Mus musculus; assay: Teratogenic effect in SWV mouse assessed as resorptions at 156 mg/kg, ip administered on morning of day 8 of gestation; type: toxicity, organism-based; set-up: dose 156 mg/kg, route intraperitoneal; details: in vivo; how it was run: as §2
[29] = tested on: Mus musculus; assay: Anticonvulsant activity in CF1 albino mouse assessed as inhibition of maximal electroshock-induced seizures at 300 mg/kg, ip after 0.5 hrs; type: functional, organism-based; set-up: dose 300 mg/kg; how it was run: as §3
[30] = tested on: Mus musculus; assay: Teratogenic effect in SWV mouse assessed as live fetuses at 156 mg/kg, ip administered on morning of day 8 of gestation; type: toxicity, organism-based; set-up: dose 156 mg/kg, route intraperitoneal; details: in vivo; how it was run: as §4

CCC(CC)C(=O)NCc1ccc(S(N)(=O)=O)cc1
Activity [1]: inactive
Activity [2]: Non-toxic
Activity [3]: 6.4%
Activity [4]: Active
Activity [5]: Non-toxic
Activity [6]: 93.5%
Activity [7]: Active
Activity [8]: Non-toxic
Activity [9]: 6.5%
Activity [10]: 3.4%
Activity [11]: inactive
Activity [12]: inactive
Activity [13]: Non-toxic
Activity [14]: inactive
ED50 [15]: 24.7 mg/kg
Activity [16]: inactive
Activity [17]: inactive
Activity [18]: 3.1%
Activity [19]: inactive
Activity [20]: Non-toxic
Activity [21]: Non-toxic
Activity [22]: inactive
Activity [23]: inactive
Activity [24]: Non-toxic
Activity [25]: inactive
Ratio TD50/ED50 [26]: >20.2
Activity [27]: 93.6%
Activity [28]: 5.6%
Activity [29]: Active
Activity [30]: 94.4%
